Where “and” joins values, the source holds several entries; their conditions need not be identical. Equal values may be shown once.
Test system: U2OS
Assay: Multiplex assay against U2OS
Assay type: toxicity, cell-based
Conditions: human
Procedure, shortened: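 Four dyes were applied at seeding to live cells: Hoechst33342, BioTracker Green Microtubule Cytoskeleton Dye, MitoTracker Red and Annexin V Alexa Fluor 680. Imaging after compound addition used a CQ1 microscope at 37°C and 5% CO2. CellPathfinder machine-learning gating then sorted cells into Hoechst high-intensity objects or normal cells, normal cells into healthy, pyknosed or fragmented nuclei, and pyknosed cells into mitotic or apoptotic, with tubulin, mitochondrial-mass and membrane-permeability phenotypes given as per cents of healthy-nucleus cells.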

[1] = 12 h, 1 µM, compound concentration 1 uM
[2] = 12 h, 10 µM, compound concentration 10 uM
[3] = 24 h, 1 µM, compound concentration 1 uM
[4] = 24 h, 10 µM, compound concentration 10 uM
[5] = 48 h, 1 µM, compound concentration 1 uM
[6] = 48 h, 10 µM, compound concentration 10 uM

CC(C)CC(=O)Nc1cncc(-c2ccc3[nH]nc(-c4nc5c(-c6cccc(F)c6)cncc5[nH]4)c3c2)c1 [LORECIVIVINT]
Population Apoptotic (%) [1]: 45.16% and 22.22% | Population Fragmented Nuclei (%) [1]: 2.6% and 2.94% | Population Healthy Nuclei (%) [1]: 88.44% and 83.82% | Population Hoechst High Intensity Objects (%) [1]: 0% | Population Membrane Permeable-Phenotype (%) [1]: 5.23% and 5.26% | Population Mitotic Cells (%) [1]: 54.84% and 77.78% | Population Normal (%) [1]: 100% | Population Pyknosed Nuclei (%) [1]: 8.96% and 13.24% | Population Tubulin-Different-Phenotype (%) [1]: 7.84% and 9.65% | Total Cell Count [1]: 346 and 136 | Population Apoptotic (%) [2]: 60.48% and 43.06% | Population Fragmented Nuclei (%) [2]: 3.46% and 6.63% | Population Healthy Nuclei (%) [2]: 55.31% and 53.59% | Population Hoechst High Intensity Objects (%) [2]: 0% | Population Membrane Permeable-Phenotype (%) [2]: 4.46% and 6.19% | Population Mitochondria Different-Phenotype (%) [2]: 0% and 2.06% | Population Mitotic Cells (%) [2]: 39.52% and 56.94% | Population Normal (%) [2]: 100% | Population Pyknosed Nuclei (%) [2]: 41.23% and 39.78% | Population Tubulin-Different-Phenotype (%) [2]: 8.04% and 1.03% | Total Cell Count [2]: 405 and 181 | Population Apoptotic (%) [3]: 65.71% and 37.04% | Population Fragmented Nuclei (%) [3]: 3.06% and 4.14% | Population Healthy Nuclei (%) [3]: 87.22% and 77.24% | Population Hoechst High Intensity Objects (%) [3]: 0.28% and 0% | Population Membrane Permeable-Phenotype (%) [3]: 2.87% and 3.57% | Population Mitotic Cells (%) [3]: 34.29% and 62.96% | Population Normal (%) [3]: 99.72% and 100% | Population Pyknosed Nuclei (%) [3]: 9.72% and 18.62% | Population Tubulin-Different-Phenotype (%) [3]: 5.73% and 4.46% | Total Cell Count [3]: 361 and 145 | Population Apoptotic (%) [4]: 54.77% and 33.33% | Population Fragmented Nuclei (%) [4]: 3.76% and 6.3% | Population Healthy Nuclei (%) [4]: 39.53% and 38.24% | Population Hoechst High Intensity Objects (%) [4]: 0% | Population Membrane Permeable-Phenotype (%) [4]: 4.17% and 5.49% | Population Mitochondria Different-Phenotype (%) [4]: 0.6% and 2.2% | Population Mitotic Cells (%) [4]: 45.23% and 66.67% | Population Normal (%) [4]: 100% | Population Pyknosed Nuclei (%) [4]: 56.71% and 55.46% | Population Tubulin-Different-Phenotype (%) [4]: 10.12% and 3.3% | Total Cell Count [4]: 425 and 238 | Population Apoptotic (%) [5]: 60.87% and 57% | Population Fragmented Nuclei (%) [5]: 5.63% and 2.11% | Population Healthy Nuclei (%) [5]: 42.54% and 27.46% | Population Hoechst High Intensity Objects (%) [5]: 0% | Population Membrane Permeable-Phenotype (%) [5]: 3.31% and 7.69% | Population Mitochondria Different-Phenotype (%) [5]: 0% and 12.82% | Population Mitotic Cells (%) [5]: 39.13% and 43% | Population Normal (%) [5]: 100% | Population Pyknosed Nuclei (%) [5]: 51.83% and 70.42% | Population Tubulin-Different-Phenotype (%) [5]: 7.95% and 10.26% | Total Cell Count [5]: 355 and 142 | Population Apoptotic (%) [6]: 66.91% and 37.27% | Population Fragmented Nuclei (%) [6]: 5.11% and 2.77% | Population Healthy Nuclei (%) [6]: 33.11% and 33.6% | Population Hoechst High Intensity Objects (%) [6]: 0% | Population Membrane Permeable-Phenotype (%) [6]: 5.37% and 9.41% | Population Mitochondria Different-Phenotype (%) [6]: 1.34% and 1.18% | Population Mitotic Cells (%) [6]: 33.09% and 62.73% | Population Normal (%) [6]: 100% | Population Pyknosed Nuclei (%) [6]: 61.78% and 63.64% | Total Cell Count [6]: 450 and 253

CC(=O)NCCc1c(Cc2ccccc2)[nH]c2ccccc12 [LUZINDOLE]
Population Apoptotic (%) [1]: 72% and 100% | Population Fragmented Nuclei (%) [1]: 25% and 19% | Population Healthy Nuclei (%) [1]: 65% and 77% | Population Hoechst High Intensity Objects (%) [1]: 3% and 2% | Population Membrane Permeable-Phenotype (%) [1]: 3% and 6% | Population Mitochondria Different-Phenotype (%) [1]: 4% and 2% | Population Normal (%) [1]: 96% and 97% | Population Pyknosed Nuclei (%) [1]: 9% and 3% | Population Tubulin-Different-Phenotype (%) [1]: 1% and 2% | Total Cell Count [1]: 233 and 134 | Population Apoptotic (%) [2]: 81% and 76% | Population Fragmented Nuclei (%) [2]: 26% and 13% | Population Healthy Nuclei (%) [2]: 65% and 78% | Population Hoechst High Intensity Objects (%) [2]: 2% and 1% | Population Membrane Permeable-Phenotype (%) [2]: 8% and 5% | Population Mitochondria Different-Phenotype (%) [2]: 3% and 2% | Population Mitotic Cells (%) [2]: 18% and 23% | Population Normal (%) [2]: 97% and 98% | Population Pyknosed Nuclei (%) [2]: 7% | Population Tubulin-Different-Phenotype (%) [2]: 4% and 3% | Total Cell Count [2]: 291 and 179 | Population Apoptotic (%) [3]: 90% and 88% | Population Fragmented Nuclei (%) [3]: 19% and 18% | Population Healthy Nuclei (%) [3]: 68% and 70% | Population Hoechst High Intensity Objects (%) [3]: 4% and 0% | Population Membrane Permeable-Phenotype (%) [3]: 2% and 5% | Population Mitochondria Different-Phenotype (%) [3]: 3% and 1% | Population Mitotic Cells (%) [3]: 10% and 11% | Population Normal (%) [3]: 95% and 99% | Population Pyknosed Nuclei (%) [3]: 12% and 10% | Population Tubulin-Different-Phenotype (%) [3]: 3% and 4% | Total Cell Count [3]: 260 and 156 | Population Apoptotic (%) [4]: 88% and 85% | Population Fragmented Nuclei (%) [4]: 25% and 11% | Population Healthy Nuclei (%) [4]: 66% and 80% | Population Hoechst High Intensity Objects (%) [4]: 2% and 0% | Population Membrane Permeable-Phenotype (%) [4]: 6% | Population Mitochondria Different-Phenotype (%) [4]: 3% and 1% | Population Mitotic Cells (%) [4]: 12% and 15% | Population Normal (%) [4]: 97% and 99% | Population Pyknosed Nuclei (%) [4]: 7% and 8% | Population Tubulin-Different-Phenotype (%) [4]: 4% and 3% | Total Cell Count [4]: 342 and 236 | Population Apoptotic (%) [5]: 91% and 80% | Population Fragmented Nuclei (%) [5]: 16% and 11% | Population Healthy Nuclei (%) [5]: 74% and 77% | Population Hoechst High Intensity Objects (%) [5]: 2% and 1% | Population Membrane Permeable-Phenotype (%) [5]: 3% and 8% | Population Mitochondria Different-Phenotype (%) [5]: 2% and 1% | Population Mitotic Cells (%) [5]: 8% and 20% | Population Normal (%) [5]: 97% and 98% | Population Pyknosed Nuclei (%) [5]: 9% and 11% | Population Tubulin-Different-Phenotype (%) [5]: 2% and 4% | Total Cell Count [5]: 395 and 217 | Population Apoptotic (%) [6]: 89% and 100% | Population Fragmented Nuclei (%) [6]: 21% and 11% | Population Healthy Nuclei (%) [6]: 69% and 82% | Population Hoechst High Intensity Objects (%) [6]: 2% and 1% | Population Membrane Permeable-Phenotype (%) [6]: 6% and 5% | Population Mitochondria Different-Phenotype (%) [6]: 3% and 2% | Population Mitotic Cells (%) [6]: 10% and 0% | Population Normal (%) [6]: 97% and 98% | Population Pyknosed Nuclei (%) [6]: 8% and 5% | Population Tubulin-Different-Phenotype (%) [6]: 3% | Total Cell Count [6]: 446 and 354

N[C@@]1(C(=O)O)CO[C@H]2[C@H](C(=O)O)[C@H]21 [LY-379268]
Population Apoptotic (%) [1]: 85% and 100% | Population Fragmented Nuclei (%) [1]: 20% and 17% | Population Healthy Nuclei (%) [1]: 76% and 79% | Population Hoechst High Intensity Objects (%) [1]: 0% | Population Membrane Permeable-Phenotype (%) [1]: 2% and 8% | Population Mitochondria Different-Phenotype (%) [1]: 1% and 2% | Population Mitotic Cells (%) [1]: 14% and 0% | Population Normal (%) [1]: 99% | Population Pyknosed Nuclei (%) [1]: 3% and 2% | Population Tubulin-Different-Phenotype (%) [1]: 1% and 3% | Total Cell Count [1]: 211 and 108 | Population Apoptotic (%) [2]: 63% and 80% | Population Fragmented Nuclei (%) [2]: 30% and 19% | Population Healthy Nuclei (%) [2]: 61% and 77% | Population Hoechst High Intensity Objects (%) [2]: 0% and 1% | Population Membrane Permeable-Phenotype (%) [2]: 8% and 4% | Population Mitochondria Different-Phenotype (%) [2]: 2% and 1% | Population Mitotic Cells (%) [2]: 36% and 20% | Population Normal (%) [2]: 99% and 98% | Population Pyknosed Nuclei (%) [2]: 7% and 3% | Population Tubulin-Different-Phenotype (%) [2]: 3% and 1% | Total Cell Count [2]: 264 and 143 | Population Apoptotic (%) [3]: 88% and 100% | Population Fragmented Nuclei (%) [3]: 20% and 11% | Population Healthy Nuclei (%) [3]: 71% and 79% | Population Hoechst High Intensity Objects (%) [3]: 1% and 0% | Population Mitochondria Different-Phenotype (%) [3]: 1% and 2% | Population Mitotic Cells (%) [3]: 11% and 0% | Population Normal (%) [3]: 98% and 100% | Population Pyknosed Nuclei (%) [3]: 7% and 9% | Population Tubulin-Different-Phenotype (%) [3]: 1% and 6% | Total Cell Count [3]: 245 and 133 | Population Apoptotic (%) [4]: 81% and 90% | Population Fragmented Nuclei (%) [4]: 25% and 16% | Population Healthy Nuclei (%) [4]: 66% and 77% | Population Hoechst High Intensity Objects (%) [4]: 1% | Population Membrane Permeable-Phenotype (%) [4]: 8% and 4% | Population Mitochondria Different-Phenotype (%) [4]: 1% and 4% | Population Mitotic Cells (%) [4]: 18% and 10% | Population Normal (%) [4]: 98% | Population Pyknosed Nuclei (%) [4]: 7% and 6% | Population Tubulin-Different-Phenotype (%) [4]: 2% and 4% | Total Cell Count [4]: 284 and 165 | Population Apoptotic (%) [5]: 92% and 100% | Population Fragmented Nuclei (%) [5]: 13% and 15% | Population Healthy Nuclei (%) [5]: 79% and 72% | Population Hoechst High Intensity Objects (%) [5]: 1% and 2% | Population Membrane Permeable-Phenotype (%) [5]: 3% and 11% | Population Mitochondria Different-Phenotype (%) [5]: 2% and 5% | Population Mitotic Cells (%) [5]: 7% and 0% | Population Normal (%) [5]: 98% and 97% | Population Pyknosed Nuclei (%) [5]: 7% and 12% | Population Tubulin-Different-Phenotype (%) [5]: 3% and 5% | Total Cell Count [5]: 348 and 178 | Population Apoptotic (%) [6]: 92% and 90% | Population Fragmented Nuclei (%) [6]: 24% and 11% | Population Healthy Nuclei (%) [6]: 68% and 83% | Population Hoechst High Intensity Objects (%) [6]: 2% | Population Membrane Permeable-Phenotype (%) [6]: 9% and 3% | Population Mitochondria Different-Phenotype (%) [6]: 2% | Population Mitotic Cells (%) [6]: 7% and 9% | Population Normal (%) [6]: 97% | Population Pyknosed Nuclei (%) [6]: 7% and 4% | Population Tubulin-Different-Phenotype (%) [6]: 3% | Total Cell Count [6]: 383 and 228

— ChEMBL document CHEMBL5724801, “EUbOPEN Chemogenomics Library - Multiplex” (2024)
